Screening results: PubChem BioAssay, several laboratories
HIF activator – HIF pathway transcriptional activators, primary screen, cell-based, U2OS HRE-luciferase, luminescence; U2OS HRE-luciferase reporter; normalized: DMSO 0%, desferrioxamine 100%; activation, % at 7.5 µM (by protocol); 300,000 compounds, 0.32% hits; AID 1910, 2009;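 active = mean activation of at least 10% of the iron chelator positive control signal, with at least half of replicates also reaching 10%; inconclusive = mean and replicate majority disagree about reaching 10%; inactive = mean and most replicates under 10%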
AI-2 QS modul – Vibrio harveyi AI-2 quorum sensing modulators, primary screen, JMH597 strain, luminescence/OD600 ratio; activity change, % at 7.5 µM; AID 2094, 2009; 300,000 compounds, 0.4% hits; Vibrio harveyi JMH597 AI-2 luminescence/OD600 ratio, 9 h; stronger effect = lower value; strain lacks LuxN and CqsS sensors; 0 = neutral-control median; in the data active = activity change below about -75%, passing the limit was not always enough; inconclusive = no clear call, values can overlap the other calls;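 also: luminescence divided by OD600 gain over 9 h not by final OD600 alone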
CendR NRP1 mod – modulators of CendR peptide binding to NRP-1, primary screen, biochemical, fluorescence polarization, uHTS; FAM-RPARPAR peptide binding to NRP-1; 360,000 compounds, 0.85% hits; Neuropilin-1 (Homo sapiens), O14786; inhibition, % at 25 µM;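 active = inhibition or corrected inhibition above about 18%, plus a signal ratio from 0.5 to 1.5, limit read from the data, passing the limit was not always enough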
Target sequence (O14786 whole entry, looked up): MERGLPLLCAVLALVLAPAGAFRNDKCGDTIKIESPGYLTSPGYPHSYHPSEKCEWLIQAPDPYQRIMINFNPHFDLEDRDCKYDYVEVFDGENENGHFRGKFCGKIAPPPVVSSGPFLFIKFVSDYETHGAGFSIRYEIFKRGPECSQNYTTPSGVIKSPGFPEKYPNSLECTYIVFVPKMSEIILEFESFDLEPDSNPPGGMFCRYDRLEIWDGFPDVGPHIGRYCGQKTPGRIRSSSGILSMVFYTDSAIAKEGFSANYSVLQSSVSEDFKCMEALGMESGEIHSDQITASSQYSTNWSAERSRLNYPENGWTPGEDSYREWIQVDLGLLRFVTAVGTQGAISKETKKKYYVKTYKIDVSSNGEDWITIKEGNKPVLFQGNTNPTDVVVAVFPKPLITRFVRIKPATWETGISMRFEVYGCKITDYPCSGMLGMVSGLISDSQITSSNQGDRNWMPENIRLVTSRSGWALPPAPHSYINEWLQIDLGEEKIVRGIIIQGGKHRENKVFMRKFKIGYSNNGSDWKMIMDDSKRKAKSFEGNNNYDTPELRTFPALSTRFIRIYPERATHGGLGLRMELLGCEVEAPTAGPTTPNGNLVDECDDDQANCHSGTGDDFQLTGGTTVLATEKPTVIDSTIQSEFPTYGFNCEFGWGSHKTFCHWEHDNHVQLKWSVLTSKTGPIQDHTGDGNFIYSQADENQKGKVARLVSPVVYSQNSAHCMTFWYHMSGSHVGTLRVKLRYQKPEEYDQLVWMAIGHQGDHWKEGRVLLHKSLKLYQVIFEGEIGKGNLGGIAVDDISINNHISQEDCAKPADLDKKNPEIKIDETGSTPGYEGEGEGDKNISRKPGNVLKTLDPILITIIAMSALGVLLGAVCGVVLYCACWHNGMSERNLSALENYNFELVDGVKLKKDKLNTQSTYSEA
V-ATPase pH – regulators of yeast V-ATPase proton pumping, primary screen, pHLuorin cytosolic pH fluorescence; response, % at 10 µM; 350,000 compounds, 0.37% hits; AID 504577, 2011; S. cerevisiae; in the data active = response mostly above about 7.3%, no sharp cut-off; inactive = mostly below about 5.4%; also: actives read high
T cruzi repl – inhibitors of intracellular T. cruzi growth, primary screen, luminescence, NIH3T3 host cells; T. cruzi beta-gal in NIH3T3, 90 h; inhibition, % (no concentration beside the values); 300,000 compounds, 1.4% hits; AID 1885, 2009;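 active = mean inhibition across valid replicates above about 55%, limit read from the data; inconclusive = mean below that limit but half or more replicates reach it; inactive = mean below it, under half of replicates reach it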;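 also: signal also drops with host cell toxicity which is not excluded here; 0% = plate median of DMSO wells and 100% = zero luminescence signal; higher percent means less beta-gal luminescence so fewer parasites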
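System – NIH/3T3 host cells with β-galactosidase reporter T. cruzi · Doses – single 50 nL compound addition per well in DMSO · Reagent – 5000 T. cruzi trypomastigotes/well · Medium – Low-serum DMEM with 2% FBS · Timing – ≥90 h infection period, 3 h prior cell attachment · Evaluation – parasite load inhibition, % · Technique – GalScreen luminescence, 60 min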
Yeast superoxide – reduction of superoxide in aged yeast, primary screen, HTS. S. cerevisiae aged cells, superoxide DHE fluorescence; stronger effect = lower value. superoxide response (% of plate mean), % at 10 µM. 330,000 compounds, 0.18% hits;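 active = superoxide response under a set limit, about three screen SD below normal, cut at about 65% in these data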;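 also: yeast aged for seven days with compound at 30 °C before DHE staining; 100% = average MFI of all compound-treated wells on the plate with controls excluded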
* = called active by the depositor; i = inactive; ? = inconclusive; . = not tested or not shown. The list is not random: actives were taken first. Their share in the collection is about 3%.

SMILES	HIF activator	AI-2 QS modul	CendR NRP1 mod	V-ATPase pH	T cruzi repl	Yeast superoxide
O=C(NCc1cccnc1)c1sc2cc(Cl)ccc2c1Cl	1	14	-3	0	42	91
CC1=C(C)/C(=N\OS(=O)(=O)c2ccccc2)C=CC1=O	-44	?	5	16	55*	101
O=S1(=O)N=C(N/N=C/c2ccccn2)c2ccccc21	4	-86*	-8	2	-7	113
Cc1c(Br)c([N+](=O)[O-])nn1CC(=O)NCc1cccs1	0	21	25*	-1	-1	128
Cc1cc(C(=O)N/N=C/c2ccc(C)s2)n[nH]1	2	18	18*	4	2	91
O=C(N/N=C/c1ccc(O)cc1O)C(=O)N/N=C/c1ccc(O)cc1O	1	-86*	-5	-4	-13	93
COc1cc2c(cc1OC)CN(c1nc(-c3cccnc3)nc3ccccc13)CC2	-1	13	-21	-3	55*	97
CCN1CCN(c2ccc(S(=O)(=O)N3CCOCC3)cc2NC(=O)CCSC)CC1	.	.	-12	-1	.	106
Cc1ccc(CCNS(=O)(=O)c2ccc3c(c2)C(C)(C)C(=O)N3C)cc1	0	5	-4	25*	-5	88
O=C(Nc1ccc(Nc2ccccc2)cc1)c1ccc(Br)o1	2	-92*	0	-1	13	116
CCO[C@@H]1OC(C(=O)NC2CC2)=C[C@H](C(C)(C)C)[C@H]1CCCO	0	18	23*	-3	-7	97
Cc1cnc(C=NNC(N)=S)c2cccc(N)c12	.	.	26*	7	.	.
CC(C)(C)OC(=O)N[C@H](C(=O)OC(C)(C)C)c1ccccc1	.	.	36*	-3	.	73
Cc1c(Cl)cccc1NC(=O)CNC(=O)C1CC(=O)N(C2CCCC2)C1 (centres undefined)	.	.	-10	3	.	107
Cc1ccccc1Cc1c(C)nc2c(C(=O)NCc3ccc4c(c3)OCO4)cnn2c1C	0	10	-6	1	29	115
O=C(Cn1c2[n+](c3ccc(C(F)(F)F)cc31)CCCCC2)c1ccc2c(c1)OCCO2	0	39	-2	-2	68*	95
COc1ccc(C(NC(=O)C(C)C)c2ccc3cccnc3c2O)cc1 (centres undefined)	121*	25	0	-9	54	78
O=C(Nc1csc([N+](=O)[O-])c1)Nc1c(Cl)cccc1Cl	-1	-7	-7	-4	27	100
CCCn1c2ccccc2c2cnn(CC(=O)NC3CCCC(C)C3C)c(=O)c21 (centres undefined)	13*	29	2	-2	1	116
CCOC(=O)N1CCN(Cc2nc3c(c(=O)n(C)c(=O)n3C)n2Cc2ccccc2C)CC1	0	17	-14	3	-2	116
O=C1CCC[C@@H]2Cc3[nH]c4c(Cl)ccc(Cl)c4c3[C@@H]3CCN1[C@H]23	0	2	2	-7	64*	101
CCOC(=O)/C(=C\c1ccc([N+](=O)[O-])o1)NC(=O)c1ccccc1	-1	14	-4	-2	68*	94
Cc1cc(C)c2c(N)c3ccccc3nc2n1	20*	17	-28	3	40	99
CCO[C@@H]1OC(C(=O)NCc2ccccc2)=C[C@H](c2coc3ccccc3c2=O)[C@H]1CCCO	0	7	20*	3	-6	106
O=C1c2ccccc2C(=O)c2c1ccc(O)c2O	.	.	83*	1	.	.
SMILES	HIF activator	AI-2 QS modul	CendR NRP1 mod	V-ATPase pH	T cruzi repl	Yeast superoxide
COc1ccc(C2(c3ccc(OC)cc3)NC(=O)N(CC(=O)Nc3ccc(OC(F)F)cc3)C2=O)cc1	0	3	3	0	28	90
COc1ccccc1NC(=S)NCCSc1ccc(Cl)cc1	0	14	0	-1	4	96
CC1CCCC(C)N1C(=O)CNCc1ccc2c(c1)OCO2 (centres undefined)	0	17	1	-2	-11	85
O=C(O)c1ccc(N/N=C/C(Br)=C/c2ccccc2)cc1	5	-94*	-16	4	-28	99
N#Cc1ccccc1OCc1nnc(-c2ccccc2Br)o1	2	14	-8	0	4	99
OC(COc1ccc(F)cc1Cl)CN1CCC(Cc2ccccc2)CC1 (centres undefined)	-18	35	12	6	63*	110
CN(Cc1nc2ccccc2[nH]1)Cc1nc(CC2CC2)no1	1	-1	-19	2	-1	108
CC(C)C(NC(=O)c1ccccc1)C(=O)NCC(c1ccccc1)N(C)C (centres undefined)	0	12	2	-2	4	108
COc1ccc(NC(=O)CCC(=O)N/N=C/c2ccc([N+](=O)[O-])s2)cc1	0	-1	6	2	50	92
CCOc1ccc(NC(=O)N2CCc3ccccc3C2)cc1	2	11	7	10	11	93
COc1cc2cc(Oc3ccc4ccc(=O)oc4c3)c(=O)oc2cc1O[C@@H]1O[C@H](CO)[C@@H](O)[C@H](O)[C@H]1O	.	.	-49	8	.	102
O=c1ccn(-c2cccc(C(F)(F)F)c2)nc1-c1ccn(-c2ccccc2F)n1	0	30	10	2	5	105
CCOc1ccccc1N1CCN(C/C=C/c2ccc(N(C)C)cc2)CC1	0	9	8	-5	17	104
O=C(NCC(c1ccccc1Cl)N1CCCC1)c1ccc(N2CCCC2=O)cc1 (centres undefined)	.	.	2	-4	.	.
COc1ccc(C2=NS(=O)(=O)N(C)C(C(=O)Nc3ccc(C)cc3)=C2)cc1	0	10	4	3	-3	83
COc1ccc(CNC(=O)CCS(=O)(=O)Cc2cccc(Cl)c2)c(OC)c1	0	18	-7	14*	11	107
O=c1[nH]c2c(n(C3CCCCC3)c1=O)CCC2	0	21	5	2	-5	112
CCOc1ccc(Cl)cc1S(=O)(=O)n1cnc2cc(C)c(C)cc21	0	19	-1	1	16	103
CS(=O)(=O)c1cnc(-c2ccccc2)nc1Oc1ccc(F)cc1	-1	17	-12	2	3	82
CCc1noc(C)c1C(=O)OCC(=O)c1ccc(NC(C)=O)cc1F	.	.	4	17*	.	110
